Results gathered from unrelated publications.
Compare with care: the assays were run in different laboratories.
Target: Ephrin type-A receptor 4 (EPHA4, Homo sapiens, UniProt P54764)

For `C[C@@H](c1ccc(-n2cnc3c(N)ncnc32)cc1)N1CCc2nn(C)c(Cc3ccccc3)c2C1=O`, the remaining binding was 97% (binding; competition with immobilised ligand; 0.1 µM).
For `COc1ccnn2ncc(-c3ccnc(N(C)C)n3)c12`, the remaining binding was 95% (binding; 1 µM).
With `FC(F)(F)Oc1cccc(-c2cnc3ccc(-c4ccncc4)nn23)c1` the remaining binding was 92% (cell-free assay; competition with immobilised ligand; 5 µM).
`C=CC(=O)N1CCC(C(=O)NCC(=O)N2CCN(c3nc(-c4cnc(N)nc4C(F)F)nc(N4CCOCC4)n3)CC2)CC1` gave a remaining binding of 94% (binding; competition with immobilised ligand; 1 µM).
`O=c1nc(-c2ccccn2)sc2ccccc12` has a remaining binding of 100% (cell-free assay; competition with immobilised ligand; 1 µM).
`O=C(c1ccc(Nc2ncc(Cl)c(-c3cc4ccccc4s3)n2)cc1)N1CCC(N2CCCC2)CC1` has a remaining binding of 65% (binding; competition with immobilised ligand; 1 µM).
With `CC(=O)c1c(NS(C)(=O)=O)c2cc(-c3ccc(Cl)cc3)c(-c3ccc(Cl)cc3Cl)nc2n(C)c1=O` the remaining binding was 98% (cell-free assay; competition with immobilised ligand; 1 µM).
`Cc1cnn2ncc(-c3ccnc(N(C)C)n3)c2c1` gave a remaining binding of 96% (binding; 1 µM).
With `O=C(c1ccc(Nc2ncc(Cl)c(-c3ccc(Cl)s3)n2)cc1)N1CCC(N2CCCC2)CC1` the remaining binding was 84% (binding; competition with immobilised ligand; 1 µM).
For `N[C@H]1CCN(c2nccc(-c3cnn4ncccc34)n2)C1`, the remaining binding was 100% (binding; 1 µM).
`O=C(c1ccc(Nc2nccc(-c3cc4ccccc4s3)n2)cc1)N1CCC(N2CCCC2)CC1` gave a remaining binding of 91% (binding; competition with immobilised ligand; 1 µM).
`COc1cnc(Nc2cccc(S(N)(=O)=O)c2)nc1N1CCN(c2ccccc2)CC1` has a remaining binding of 97% (binding; competition with immobilised ligand; 1 µM).
`NS(=O)(=O)c1cc(NC(=O)Cc2ccccc2)ccc1Oc1cccc(Cl)c1` has a remaining binding of 97% (cell-free assay; competition with immobilised ligand; 1 µM).
For `CCN1CCN(Cc2ccc(C(=O)Nc3ccc(C)c(Oc4ccc5c(c4)CC(=O)N5)c3)cc2C(F)(F)F)CC1`, the remaining binding was 100% (binding; competition with immobilised ligand; 1 µM).
`CC1CCCN1c1nccc(-c2cnn3ncccc23)n1` (stereo not shown) has a remaining binding of 97% (binding; 1 µM).
`CNC(=O)c1ccc(Nc2ncc(C(F)(F)F)c(NCc3nccnc3N(C)S(C)(=O)=O)n2)cc1` gave a remaining binding of 99% (cell-free assay; competition with immobilised ligand; 0.1 µM).
`CN(c1nccc(-c2cnn3ncccc23)n1)C1CC1` gave a remaining binding of 100% (binding; 1 µM).
`O=C1NC(c2ccccn2)Sc2ccccc21` (stereo not shown) gave a remaining binding of 89% (cell-free assay; competition with immobilised ligand; 1 µM).
With `C[C@H]1CCN(c2nccc(-c3cnn4ncccc34)n2)C1` the remaining binding was 86% (binding; 1 µM).
`O=C(N1CCS(=O)(=O)CC1)N1C[C@H](c2ccc(OC(F)(F)F)cc2)C[C@H](c2nc(C3CC3)no2)C1` gave a remaining binding of 100% (cell-free assay; competition with immobilised ligand; 1 µM).
`CN(C)c1ncc(F)c(-c2cnn3ncccc23)n1` has a remaining binding of 100% (binding; 1 µM).
`O=C(Nc1c[nH]nc1C(=O)NC1CCNCC1)c1cc(F)cc(F)c1` has a remaining binding of 100% (binding; competition with immobilised ligand; 1 µM).
